Laboratory results: ChEMBL document CHEMBL1133594, “Structure-function studies on the new growth hormone-releasing peptide, ghrelin: minimal sequence of ghrelin necessary for activation of growth hormone secretagogue receptor 1a” (J Med Chem, 2000)
Residues, ends and D or L forms follow the SMILES beside them. *: point of attachment. Octanoyl = CCCCCCCC(=O)*

Columns and labels:
HEK293 [1] = test: Effective dose measuring intracellular calcium elevation in HEK293 cells; assay type: functional, cell-based; conditions: Homo sapiens
Summary of the method: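 Apo-aequorin was charged 1 h with 10 µM coelenterazine and 300 µM reduced glutathione in ECB buffer, pH 7.4. 5 × 10^4 cells were injected onto peptide and light integrated over 30 s, then Triton X-100 lysis (0.1% final) read over 10 s. Fractional response = challenge/total luminescence.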

[2] = target: Growth hormone secretagogue receptor type 1 (Homo sapiens, UniProt Q92847); test: Binding affinity to cloned human growth hormone secretagogue receptor type 1 in a competitive binding assay with [35S]MK-0677 as a radiolabeled ligand
Summary of the method: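 Competition filter binding on crude membranes from HEK293-aequorin stable cells expressing hGHSR1a, 4 µg membrane protein/well. Bound membranes were filtered on 0.5% polyethylenimine-prewet GF/C filters, washed 8 times and counted by scintillation.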

HEK293 [3] = test: Percent activation at 10 uM relative to ghrelin to measure intracellular calcium elevation in HEK293 cells; assay type: functional, Homo sapiens

Chain of Growth hormone secretagogue receptor type 1 (Q92847 whole entry): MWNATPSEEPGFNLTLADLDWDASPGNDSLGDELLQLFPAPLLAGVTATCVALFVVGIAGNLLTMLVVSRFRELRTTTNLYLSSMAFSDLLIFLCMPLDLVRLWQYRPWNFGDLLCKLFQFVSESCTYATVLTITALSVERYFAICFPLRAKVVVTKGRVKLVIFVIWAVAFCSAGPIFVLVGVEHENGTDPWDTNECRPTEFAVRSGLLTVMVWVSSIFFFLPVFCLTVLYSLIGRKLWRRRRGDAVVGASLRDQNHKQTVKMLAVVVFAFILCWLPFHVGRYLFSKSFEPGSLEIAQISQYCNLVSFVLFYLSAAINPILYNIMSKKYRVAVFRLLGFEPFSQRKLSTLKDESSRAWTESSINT

Row | Compound | EC50 (HEK293 [1]) [nM] | IC50 [2] [nM] | Activation (HEK293 [3]) [%]
1 | CCCCCCCC(=O)OC[C@H](NC(=O)[C@H](CO)NC(=O)CN)C(=O)N[C@@H](Cc1ccccc1)C(=O)N[C@@H](CC(C)C)C(=O)N[C@@H](CO)C(=O)N1CCC[C@H]1C(=O)N[C@@H](CCC(=O)O)C(=O)N[C@@H](Cc1c[nH]cn1)C(=O)N[C@@H](CCC(N)=O)C(=O)N[C@@H](CCCN=C(N)N)C(=O)N[C@H](C(=O)N[C@@H](CCC(N)=O)C(=O)N[C@@H](CCC(N)=O)C(=O)O)C(C)C [listing 1 of 2 here] | 17 | 9.6 | 
2 | CCCCCCCC(=O)OC[C@H](NC(=O)[C@H](CO)NC(=O)CN)C(=O)N[C@@H](Cc1ccccc1)C(=O)N[C@@H](CC(C)C)C(=O)N[C@@H](CO)C(=O)N1CCC[C@H]1C(=O)N[C@@H](CCC(=O)O)C(=O)N[C@@H](Cc1c[nH]cn1)C(=O)N[C@@H](CCC(N)=O)C(=O)N[C@@H](CCCN=C(N)N)C(=O)N[C@H](C(=O)N[C@@H](CCC(N)=O)C(=O)N[C@@H](CCC(N)=O)C(=O)O)C(C)C [listing 2 of 2 here] |  |  | 97
3 | CCCCCCCC(=O)NC[C@H](NC(=O)[C@H](CO)NC(=O)CN)C(=O)N[C@@H](Cc1ccccc1)C(=O)N[C@@H](CC(C)C)C(=O)N[C@@H](CO)C(=O)N1CCC[C@H]1C(=O)N[C@@H](CCC(=O)O)C(=O)N[C@@H](Cc1c[nH]cn1)C(=O)N[C@@H](CCC(N)=O)C(=O)N[C@@H](CCCNC(=N)N)C(=O)N[C@H](C(=O)N[C@@H](CCC(N)=O)C(=O)N[C@@H](CCC(N)=O)C(=O)O)C(C)C [listing 1 of 2 here] | 38 | 8 | 
4 | CCCCCCCC(=O)NC[C@H](NC(=O)[C@H](CO)NC(=O)CN)C(=O)N[C@@H](Cc1ccccc1)C(=O)N[C@@H](CC(C)C)C(=O)N[C@@H](CO)C(=O)N1CCC[C@H]1C(=O)N[C@@H](CCC(=O)O)C(=O)N[C@@H](Cc1c[nH]cn1)C(=O)N[C@@H](CCC(N)=O)C(=O)N[C@@H](CCCNC(=N)N)C(=O)N[C@H](C(=O)N[C@@H](CCC(N)=O)C(=O)N[C@@H](CCC(N)=O)C(=O)O)C(C)C [listing 2 of 2 here] |  |  | 102
5 | CCCCCCCC(=O)OC[C@H](NC(=O)[C@H](CO)NC(=O)CN)C(=O)N[C@@H](Cc1ccccc1)C(=O)N[C@@H](CC(C)C)C(=O)N[C@@H](CO)C(=O)N1CCC[C@H]1C(=O)N[C@@H](CCC(=O)O)C(=O)N[C@@H](Cc1cnc[nH]1)C(=O)N[C@@H](CCC(N)=O)C(=O)N[C@@H](CCCNC(=N)N)C(=O)N[C@H](C(=O)N[C@@H](CCC(N)=O)C(=O)N[C@@H](CCC(N)=O)C(=O)N[C@@H](CCCNC(=N)N)C(=O)N[C@@H](CCCCN)C(=O)N[C@@H](CCC(=O)O)C(=O)N[C@@H](CO)C(=O)N[C@@H](CCCCN)C(=O)N[C@@H](CCCCN)C(=O)N1CCC[C@H]1C(=O)N1CCC[C@H]1C(=O)N[C@@H](C)C(=O)N[C@@H](CCCCN)C(=O)N[C@@H](CC(C)C)C(=O)N[C@@H](CCC(N)=O)C(=O)N1CCC[C@H]1C(=O)N[C@@H](CCCNC(=N)N)C(=O)O)C(C)C |  |  | 100
6 | CC(C)C[C@H](NC(=O)[C@H](CCCCN)NC(=O)[C@H](C)NC(=O)[C@@H]1CCCN1C(=O)[C@@H]1CCCN1C(=O)[C@H](CCCCN)NC(=O)[C@H](CCCCN)NC(=O)[C@H](CO)NC(=O)[C@H](CCC(=O)O)NC(=O)[C@H](CCCCN)NC(=O)[C@H](CCCNC(=N)N)NC(=O)[C@H](CCC(N)=O)NC(=O)[C@H](CCC(N)=O)NC(=O)[C@@H](NC(=O)[C@H](CCCNC(=N)N)NC(=O)[C@H](CCC(N)=O)NC(=O)[C@H](Cc1cnc[nH]1)NC(=O)[C@H](CCC(=O)O)NC(=O)[C@@H]1CCCN1C(=O)[C@H](CO)NC(=O)[C@H](CC(C)C)NC(=O)[C@H](Cc1ccccc1)NC(=O)[C@H](CO)NC(=O)[C@H](CO)NC(=O)CN)C(C)C)C(=O)N[C@@H](CCC(N)=O)C(=O)N1CCC[C@H]1C(=O)N[C@@H](CCCNC(=N)N)C(=O)O | > 10000 |  | 41
7 | CCCCCCCC(=O)NC[C@H](NC(=O)[C@H](CO)NC(=O)CN)C(=O)N[C@@H](Cc1ccccc1)C(=O)N[C@@H](CC(C)C)C(=O)N[C@@H](CO)C(=O)N1CCC[C@H]1C(=O)N[C@@H](CCC(=O)O)C(=O)N[C@@H](Cc1cnc[nH]1)C(=O)N[C@@H](CCC(N)=O)C(=O)N[C@@H](CCCNC(=N)N)C(=O)N[C@H](C(=O)N[C@@H](CCC(N)=O)C(=O)N[C@@H](CCC(N)=O)C(=O)N[C@@H](CCCNC(=N)N)C(=O)N[C@@H](CCCCN)C(=O)N[C@@H](CCC(=O)O)C(=O)N[C@@H](CO)C(=O)N[C@@H](CCCCN)C(=O)N[C@@H](CCCCN)C(=O)N1CCC[C@H]1C(=O)N1CCC[C@H]1C(=O)N[C@@H](C)C(=O)N[C@@H](CCCCN)C(=O)N[C@@H](CC(C)C)C(=O)N[C@@H](CCC(N)=O)C(=O)N1CCC[C@H]1C(=O)N[C@@H](CCCNC(=N)N)C(=O)O)C(C)C | 31 | 0.42 | 105
8 | CC(C)C[C@H](NC(=O)[C@H](CCCCN)NC(=O)[C@H](C)NC(=O)[C@@H]1CCCN1C(=O)[C@@H]1CCCN1C(=O)[C@H](CCCCN)NC(=O)[C@H](CCCCN)NC(=O)[C@H](CO)NC(=O)[C@H](CCC(=O)O)NC(=O)[C@H](CCCCN)NC(=O)[C@H](CCCNC(=N)N)NC(=O)[C@H](CCC(N)=O)NC(=O)[C@H](CCC(N)=O)NC(=O)[C@@H](NC(=O)[C@H](CCCNC(=N)N)NC(=O)[C@H](CCC(N)=O)NC(=O)[C@H](Cc1cnc[nH]1)NC(=O)[C@H](CCC(=O)O)NC(=O)[C@@H]1CCCN1C(=O)[C@H](CO)NC(=O)[C@H](CC(C)C)NC(=O)[C@H](Cc1ccccc1)NC(=O)[C@H](COC(=O)CC12CC3CC(CC(C3)C1)C2)NC(=O)[C@H](CO)NC(=O)CN)C(C)C)C(=O)N[C@@H](CCC(N)=O)C(=O)N1CCC[C@H]1C(=O)N[C@@H](CCCNC(=N)N)C(=O)O |  |  | 95
9 | CCCCCCCC(=O)OC[C@H](NC(=O)[C@H](CO)NC(C)=O)C(=O)N[C@@H](Cc1ccccc1)C(=O)N[C@@H](CC(C)C)C(N)=O (Ac-SS(Octanoyl)FL-NH2) | 1150 | > 2000 | 30
10 | CCCCCCCC(=O)OC[C@H](NC(C)=O)C(=O)N[C@@H](Cc1ccccc1)C(=O)N[C@@H](CC(C)C)C(N)=O (Ac-Ser(Octanoyl)-Phe-Leu-NH2) | 2500 | > 10000 | 29
11 | CCCCCCCC(=O)OC[C@H](NC(=O)[C@H](CO)NC(C)=O)C(=O)N[C@@H](Cc1ccccc1)C(N)=O (Ac-Ser-Ser(Octanoyl)-Phe-NH2) | > 10000 | > 10000 | 28
12 | CCCCCCCC(=O)OC[C@H](NC(=O)[C@H](CO)NC(=O)CN)C(=O)N[C@@H](Cc1ccccc1)C(N)=O (H-GSS(Octanoyl)F-NH2) | 72 |  | 91
13 | CCCCCCCC(=O)OC[C@H](NC(=O)[C@H](CO)NC(=O)CN)C(=O)N[C@@H](Cc1ccccc1)C(=O)N[C@@H](CC(C)C)C(N)=O (H-GSS(Octanoyl)FL-NH2) | 11.5 |  | 11.5
14 | CCCCCCCC(=O)OC[C@H](NC(=O)[C@H](CO)NC(=O)CN)C(=O)N[C@@H](Cc1ccccc1)C(=O)N[C@@H](CC(C)C)C(=O)N[C@@H](CO)C(=O)N1CCC[C@H]1C(=O)N[C@@H](CCC(=O)O)C(=O)N[C@@H](Cc1c[nH]cn1)C(=O)N[C@@H](CCC(N)=O)C(=O)N[C@@H](CCCNC(=N)N)C(=O)N[C@H](C(=O)N[C@@H](CCC(N)=O)C(=O)N[C@@H](CCC(N)=O)C(=O)N[C@@H](CCCNC(=N)N)C(=O)N[C@@H](CCCCN)C(=O)N[C@@H](CCC(=O)O)C(=O)N[C@@H](CO)C(N)=O)C(C)C (H-GSS(Octanoyl)FLSPEHQRVQQRKES-NH2) [listing 1 of 2 here] | 22 | 0.77 | 
15 | CCCCCCCC(=O)OC[C@H](NC(=O)[C@H](CO)NC(=O)CN)C(=O)N[C@@H](Cc1ccccc1)C(=O)N[C@@H](CC(C)C)C(=O)N[C@@H](CO)C(=O)N1CCC[C@H]1C(=O)N[C@@H](CCC(=O)O)C(=O)N[C@@H](Cc1c[nH]cn1)C(=O)N[C@@H](CCC(N)=O)C(=O)N[C@@H](CCCNC(=N)N)C(=O)N[C@H](C(=O)N[C@@H](CCC(N)=O)C(=O)N[C@@H](CCC(N)=O)C(=O)N[C@@H](CCCNC(=N)N)C(=O)N[C@@H](CCCCN)C(=O)N[C@@H](CCC(=O)O)C(=O)N[C@@H](CO)C(N)=O)C(C)C (H-GSS(Octanoyl)FLSPEHQRVQQRKES-NH2) [listing 2 of 2 here] |  |  | 92
16 | CCCCCCCC(=O)OC[C@H](NC(=O)[C@H](CO)NC(=O)CN)C(=O)N[C@@H](Cc1ccccc1)C(=O)N[C@@H](CC(C)C)C(=O)N[C@@H](CO)C(=O)N1CCC[C@H]1C(=O)N[C@@H](CCC(=O)O)C(=O)N[C@@H](Cc1c[nH]cn1)C(=O)N[C@@H](CCC(N)=O)C(=O)N[C@@H](CCCN=C(N)N)C(=O)N[C@H](C(=O)N[C@@H](CCC(N)=O)C(=O)N[C@@H](CCC(N)=O)C(=O)N[C@@H](CCCN=C(N)N)C(=O)N[C@@H](CCCCN)C(=O)N[C@@H](CCC(=O)O)C(=O)N[C@@H](CO)C(=O)N[C@@H](CCCCN)C(=O)N[C@@H](CCCCN)C(=O)N1CCC[C@H]1C(=O)N1CCC[C@H]1C(=O)N[C@@H](C)C(N)=O)C(C)C (H-GSS(Octanoyl)FLSPEHQRVQQRKESKKPPA-NH2) | 15 |  | 100
17 | CCCCCCCC(=O)OC[C@H](NC(=O)[C@H](CO)NC(=O)CN)C(N)=O (H-Gly-Ser-Ser(Octanoyl)-NH2) | > 10000 | > 10000 | 28
